Assay results reported in ChEMBL document CHEMBL4837209, “Synthesis and BK channel-opening activity of 2-amino-1,3-thiazole derivatives” (Bioorg Med Chem Lett, 2021).
Calls of active or inactive are those of the source. No cut-off for these calls is given here.

How the values were obtained:
[1] = target: Calcium-activated potassium channel subunit alpha-1 (Homo sapiens) (UniProt Q12791); test: Opening of BK channel in human AD293 cells assessed as relative fluorescence unit at 5 uM by cell-based fluorescence assay relative to control
Chain of Calcium-activated potassium channel subunit alpha-1 (Homo sapiens) (Q12791 whole entry): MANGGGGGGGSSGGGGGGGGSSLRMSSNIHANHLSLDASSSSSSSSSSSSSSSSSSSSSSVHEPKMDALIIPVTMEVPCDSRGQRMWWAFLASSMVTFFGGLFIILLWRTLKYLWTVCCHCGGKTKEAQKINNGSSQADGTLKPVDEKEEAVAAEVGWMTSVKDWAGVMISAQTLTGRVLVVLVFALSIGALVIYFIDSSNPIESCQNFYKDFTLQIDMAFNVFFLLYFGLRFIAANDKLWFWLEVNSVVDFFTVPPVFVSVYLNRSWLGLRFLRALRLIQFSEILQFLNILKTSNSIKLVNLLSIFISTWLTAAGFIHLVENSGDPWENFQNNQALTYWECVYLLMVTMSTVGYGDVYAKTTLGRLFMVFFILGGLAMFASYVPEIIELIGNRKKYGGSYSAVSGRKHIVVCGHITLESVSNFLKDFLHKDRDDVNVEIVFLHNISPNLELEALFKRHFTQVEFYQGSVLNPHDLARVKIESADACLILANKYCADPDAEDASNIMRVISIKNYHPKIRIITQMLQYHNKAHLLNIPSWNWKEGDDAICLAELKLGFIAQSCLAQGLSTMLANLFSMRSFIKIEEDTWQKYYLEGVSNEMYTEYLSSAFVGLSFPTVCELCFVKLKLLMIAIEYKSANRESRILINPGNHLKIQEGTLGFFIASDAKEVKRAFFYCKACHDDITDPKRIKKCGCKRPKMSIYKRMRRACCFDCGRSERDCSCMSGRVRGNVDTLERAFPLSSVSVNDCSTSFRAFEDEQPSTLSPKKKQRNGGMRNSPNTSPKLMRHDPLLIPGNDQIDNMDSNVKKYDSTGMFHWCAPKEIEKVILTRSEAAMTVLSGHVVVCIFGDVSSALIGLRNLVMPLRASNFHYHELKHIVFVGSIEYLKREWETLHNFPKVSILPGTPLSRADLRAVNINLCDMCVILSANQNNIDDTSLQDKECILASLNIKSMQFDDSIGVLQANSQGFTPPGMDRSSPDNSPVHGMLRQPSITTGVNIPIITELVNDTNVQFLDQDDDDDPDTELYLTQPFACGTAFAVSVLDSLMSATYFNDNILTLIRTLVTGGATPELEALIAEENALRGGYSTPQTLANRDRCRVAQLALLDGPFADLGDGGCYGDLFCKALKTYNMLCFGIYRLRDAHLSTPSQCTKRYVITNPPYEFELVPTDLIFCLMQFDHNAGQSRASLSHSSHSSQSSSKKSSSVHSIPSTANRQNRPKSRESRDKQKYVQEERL
Summary of the method: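 FluxOR Tl⁺-flux assay in AD-293 cells expressing hyperactive mutant BK channels (G803D/N806K). Each fluorescence trace was normalized to its own basal level to give RFU. ΔRFU with compound at 5 μM was expressed versus the drug-free control. DMSO served as negative control and CTBIC at a fixed concentration as positive control. Values are means of at least three separate measurements.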

[2] = target: Calcium-activated potassium channel subunit alpha-1 (Homo sapiens) (UniProt Q12791); test: […] of BK calcium channel in human AD293 cells assessed as relative fluorescence unit at 1 to 30 uM in presence of 1 uM paxilline by cell-based fluorescence assay; conditions: dose 1-30 µM
Summary of the method: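 FluxOR Tl⁺-flux fluorescence in AD-293 cells expressing G803D/N806K mutant BK channels. Compounds were tested at 1–30 μM, alone and co-applied with 1 μM paxilline to confirm the BK dependence of the signal. Signals were normalized to the basal level of each trace. Student t-test was used.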

[3] = target: Calcium-activated potassium channel subunit alpha-1 (Rattus norvegicus) (UniProt Q62976); test: […] of rat BK calcium channel expressed in Xenopus laevis oocytes assessed as G-V shift toward more negative voltage at 10 uM at -80 to 200 mV by patch clamp assay; format: cell-based; conditions: Oocyte
Chain of Calcium-activated potassium channel subunit alpha-1 (Rattus norvegicus) (Q62976 whole entry): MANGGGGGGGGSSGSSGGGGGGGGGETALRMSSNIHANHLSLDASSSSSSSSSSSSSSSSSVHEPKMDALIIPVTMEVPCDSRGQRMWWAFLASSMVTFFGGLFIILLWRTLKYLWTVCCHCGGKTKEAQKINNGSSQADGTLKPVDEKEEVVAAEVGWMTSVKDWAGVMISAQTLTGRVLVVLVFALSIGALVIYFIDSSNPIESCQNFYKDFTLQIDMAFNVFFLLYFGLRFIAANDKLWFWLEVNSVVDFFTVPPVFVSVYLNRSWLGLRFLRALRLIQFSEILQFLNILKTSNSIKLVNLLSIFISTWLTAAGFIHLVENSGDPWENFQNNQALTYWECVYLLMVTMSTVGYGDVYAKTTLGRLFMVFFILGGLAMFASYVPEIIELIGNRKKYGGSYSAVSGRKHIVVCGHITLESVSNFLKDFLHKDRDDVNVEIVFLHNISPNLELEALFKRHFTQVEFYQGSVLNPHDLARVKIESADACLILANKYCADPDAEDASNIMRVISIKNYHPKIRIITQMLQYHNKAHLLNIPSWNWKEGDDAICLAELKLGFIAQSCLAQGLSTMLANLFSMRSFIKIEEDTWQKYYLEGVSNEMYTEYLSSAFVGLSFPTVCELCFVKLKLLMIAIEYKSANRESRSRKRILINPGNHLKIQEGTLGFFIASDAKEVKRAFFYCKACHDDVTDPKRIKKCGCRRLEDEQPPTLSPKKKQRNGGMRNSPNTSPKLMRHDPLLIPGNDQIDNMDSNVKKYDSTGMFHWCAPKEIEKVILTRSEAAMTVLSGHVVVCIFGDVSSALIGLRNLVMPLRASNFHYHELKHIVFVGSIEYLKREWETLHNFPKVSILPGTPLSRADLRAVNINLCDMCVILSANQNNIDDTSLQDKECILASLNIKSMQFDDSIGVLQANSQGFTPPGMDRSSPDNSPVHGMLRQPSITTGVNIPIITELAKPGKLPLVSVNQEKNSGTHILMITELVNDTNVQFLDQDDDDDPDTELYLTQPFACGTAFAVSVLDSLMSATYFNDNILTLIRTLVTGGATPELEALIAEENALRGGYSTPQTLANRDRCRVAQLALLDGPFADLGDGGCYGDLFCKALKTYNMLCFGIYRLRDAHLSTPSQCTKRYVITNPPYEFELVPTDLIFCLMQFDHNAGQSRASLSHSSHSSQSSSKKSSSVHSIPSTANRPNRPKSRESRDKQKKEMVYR
Summary of the method: (§1)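 Rat BK α-subunit (Slo1) expressed in Xenopus laevis oocytes. Currents were recorded by gigaohm-seal patch clamp in the outside-out configuration. Macroscopic currents were evoked by voltage pulses from -80 to 200 mV, with and without compound. Student t-test was used.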

[4] = target: Calcium-activated potassium channel subunit alpha-1 (Rattus norvegicus) (UniProt Q62976); test: […] of rat BK calcium channel expressed in Xenopus laevis oocytes assessed as increase in inward current tail at 10 uM at -80 to 200 mV by patch clamp assay; format: cell-based; conditions: Oocyte; summary of the method: as §1
[5] = target: Calcium-activated potassium channel subunit alpha-1 (Rattus norvegicus) (UniProt Q62976); test: […] of rat BK calcium channel expressed in Xenopus laevis oocytes assessed as maximum conductance at 10 uM at -80 to 200 mV by patch clamp assay relative to control; format: cell-based; conditions: Oocyte; summary of the method: as §1
[6] = target: Calcium-activated potassium channel subunit alpha-1 (Homo sapiens) (UniProt Q12791); test: Opening of BK channel in human AD293 cells assessed as relative fluorescence unit by cell-based fluorescence assay; conditions: dose 1-30 µM
[7] = target: Calcium-activated potassium channel subunit alpha-1 (Rattus norvegicus) (UniProt Q62976); test: […] of rat BK calcium channel expressed in Xenopus laevis oocytes assessed as increase in outward current tail at 10 uM at -80 to 200 mV by patch clamp assay; format: cell-based; conditions: Oocyte; summary of the method: as §1
[8] = target: Calcium-activated potassium channel subunit alpha-1 (Rattus norvegicus) (UniProt Q62976); test: […] of rat BK calcium channel expressed in Xenopus laevis oocytes assessed as V1/2 at 10 uM at -80 to 200 mV by patch clamp assay; format: cell-based; conditions: Oocyte; summary of the method: as §1

SMILES	RFU [1]	further results
COc1ccc(Cc2cnc(N)s2)cc1	1.02	–
O=C(CCl)Nc1ncc(Cc2ccc(Br)cc2)s1	0.94	–
CC(=O)Nc1ncc(Cc2ccc(Br)cc2)s1	1.14	–
Nc1ncc(Cc2ccc([N+](=O)[O-])cc2)s1	0.94	–
COc1ccccc1Cc1cnc(N)s1	0.94	–
Nc1ncc(Cc2cccc(Cl)c2)s1	1.51	–
Cc1ccc(Cc2cnc(N)s2)cc1	1.11	–
Nc1ncc(Cc2cccnc2)s1	1.08	–
Nc1ncc(Cc2ccncc2)s1	1.11	–
N#Cc1ccccc1Cc1cnc(N)s1	1.06	–
N#Cc1ccc(Cc2cnc(N)s2)cc1	1.21	–
Nc1ncc(Cc2ccccc2Br)s1	2.67	inhibition [2]: Active; Activity [3]: Active; Activity [4]: Active; fold change (FC) [5]: 1.4; inhibition [6]: Dose-Dependent Effect; Activity [7]: Active; V1/2 [8]: 23.4 mV
Cc1ccccc1Cc1cnc(N)s1	1.37	–
Nc1ncc(Cc2cccc(C(F)(F)F)c2)s1	1.22	–
Nc1ncc(Cc2ccccc2C(F)(F)F)s1	1.07	–
O=C(O)c1ccc(Cl)c2c1[nH]c1c3ccc(C(F)(F)F)cc3oc12	3.3	–
COc1cccc(Cc2cnc(N)s2)c1	1.02	–
N#Cc1cccc(Cc2cnc(N)s2)c1	1	–
COc1cc(Cc2cnc(N)s2)cc(C(F)(F)F)c1	0.97	–
Nc1ncc(Cc2ccccc2Cl)s1	1.13	–
Nc1ncc(Cc2cccc(Br)c2)s1	1.37	–
Nc1ncc(C(=O)c2ccc(Br)cc2)s1	0.94	–
Nc1ncc(C(=O)c2ccc(C(F)(F)F)cc2)s1	1.08	–
Nc1ncc(Cc2ccc(C(F)(F)F)cc2)s1	2.1	inhibition [2]: Active; Activity [3]: Active; Activity [4]: Active; fold change (FC) [5]: 1.3; inhibition [6]: Dose-Dependent Effect; Activity [7]: Active; V1/2 [8]: 24.5 mV
Nc1ncc(Cc2ccc(Br)cc2)s1	1.85	–
Cc1cccc(Cc2cnc(N)s2)c1	1.27	–
Nc1ncc(Cc2ccc(Cl)cc2)s1	1.59	–
